STAT3 blocker: reduces IL-6 driven STAT3 reporter signal; inhibition, % at 5.5 µM; hit rate 0.89% among 190,000; AID 862; U3A cells, IL-6 STAT3-luciferase reporter, luminescence; host cell line lacks STAT1;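 active = inhibition above the mean inhibition across all screened compounds plus 3 SD, cut at about 44% in these data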
STAT1 inh: inhibitors of IFN-gamma induced STAT1 signaling | NIH 3T3 STAT1-luciferase reporter, luminescence | inhibition, % at 5.5 µM | hit rate 0.35% among 200,000 | AID 920;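 active = inhibition above a set limit, the mean inhibition across all tested compounds plus 3 SD, cut at about 34% in these data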
PERK inh: blocks human PERK kinase; CHO PERK-DD fusion, SEAP luminescence translation reporter; inhibition, % at 5.6 µM; Q9NZJ5; hit rate 0.17% among 220,000; AID 1416;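 active = inhibition above the mean inhibition of all tested compounds plus 3 SD, set separately per screening campaign, cut at about 2.9% in these data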;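 note: PERK kinase domain activated by AP20187 dimerizer at 100 nM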
Target sequence (Q9NZJ5 whole entry, looked up, the tested form may be a part): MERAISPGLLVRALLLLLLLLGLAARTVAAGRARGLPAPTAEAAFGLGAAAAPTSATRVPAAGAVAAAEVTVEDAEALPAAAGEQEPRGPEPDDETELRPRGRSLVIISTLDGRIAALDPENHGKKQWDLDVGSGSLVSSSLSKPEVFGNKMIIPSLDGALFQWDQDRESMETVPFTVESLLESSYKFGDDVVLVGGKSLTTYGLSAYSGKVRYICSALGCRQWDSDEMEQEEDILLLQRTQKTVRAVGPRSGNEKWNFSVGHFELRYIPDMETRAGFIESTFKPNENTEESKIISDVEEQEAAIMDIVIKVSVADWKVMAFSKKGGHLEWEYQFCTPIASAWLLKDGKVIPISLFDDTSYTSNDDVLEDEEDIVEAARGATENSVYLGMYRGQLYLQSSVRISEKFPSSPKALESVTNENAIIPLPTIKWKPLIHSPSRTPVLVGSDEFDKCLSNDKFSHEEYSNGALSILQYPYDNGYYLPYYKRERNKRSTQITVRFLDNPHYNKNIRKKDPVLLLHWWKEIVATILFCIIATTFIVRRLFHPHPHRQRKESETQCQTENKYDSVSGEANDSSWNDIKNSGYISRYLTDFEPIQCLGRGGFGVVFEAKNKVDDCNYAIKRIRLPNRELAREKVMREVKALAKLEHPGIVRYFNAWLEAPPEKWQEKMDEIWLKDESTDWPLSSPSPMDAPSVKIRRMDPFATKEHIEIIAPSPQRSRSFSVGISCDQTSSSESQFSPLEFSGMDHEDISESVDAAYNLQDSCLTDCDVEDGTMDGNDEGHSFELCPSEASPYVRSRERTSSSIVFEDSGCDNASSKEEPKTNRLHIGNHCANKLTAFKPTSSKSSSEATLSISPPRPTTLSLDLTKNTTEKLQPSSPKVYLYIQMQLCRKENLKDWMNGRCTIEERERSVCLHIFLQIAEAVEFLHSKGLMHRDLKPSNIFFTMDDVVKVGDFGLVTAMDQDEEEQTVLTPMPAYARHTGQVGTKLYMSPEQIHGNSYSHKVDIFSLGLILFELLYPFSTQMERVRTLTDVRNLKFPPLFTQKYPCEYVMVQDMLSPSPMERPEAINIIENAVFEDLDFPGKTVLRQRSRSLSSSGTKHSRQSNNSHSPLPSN
Platelet DG rel: modulates dense granule release in human platelets; inhibition, %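 (compounds screened at 7.5 µM in platelet-rich plasma)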; hit rate 0.22% among 300,000; human platelet-rich plasma, SFLLRN dense granule ATP release, luminescence;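 active = mean replicate score, as percent of positive control, at or above 50; inconclusive = mean below 50 but at least one replicate at or above 50; inactive = mean and every replicate below 50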
STAT3 act: increases IL-6 driven STAT3 reporter signal; U3A cells, IL-6 STAT3-luciferase reporter, luminescence; 100% = signal with IL-6 EC80 alone; AID 871; activation (% of control), % at 5.6 µM; hit rate 0.91% among 190,000;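 active = activation above the screen-wide mean of compound activation plus 3 SD, cut at about 130% in these data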
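Test system: Human STAT1-deficient U3A cells with stable STAT3-luciferase reporter | Also added: Interleukin-6, 33 ng/mL | Timing: Compound pre-incubation 1 h before IL-6, then 6 h stimulation at 37 °C | Technique: Luciferase reporter luminescence | Read-out: Percent of IL-6-only median luminescence | Benchmarks: IL-6-only wells as 100% reference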
Each line names hits and unclear results; the compound was inactive in the other large screens. Rows were chosen to be rich in hits. Some 1.4% of all compounds tested hit in one or more screens of this group.

O=C1CCN(N=Nc2cccc(Cl)c2)N1	Platelet DG rel 53
CSc1nsc(SCC(=O)Nc2ccc(F)cc2F)n1	none (no result: STAT3 blocker, STAT1 inh, PERK inh, STAT3 act)
CC(OC(=O)c1snc(C(=O)NC2CCCCC2)c1N)C(=O)NC(C)(C)C (stereo not drawn)	none
CCOc1ccc(NC(=O)Nc2cccc(C(=O)O)c2)cc1	STAT3 blocker 110, STAT1 inh 96
O=C(c1cccs1)N1CCCC(c2nc3c(nnn3Cc3ccccc3)c(=O)[nH]2)C1 (stereo not drawn)	none (no result: STAT3 blocker, STAT1 inh, STAT3 act)
COc1ccc(CC(=O)Nc2cccc(C(=O)Nc3cccc(C)c3)c2)cc1	none
CCNC(=O)NC(=O)COC(=O)CCc1nc(=O)c2ccccc2n1C	none
CC(C)N(CC(=O)Nc1ccc(Cl)cc1C(F)(F)F)C(=O)CCl	STAT3 blocker 65, STAT1 inh 46
O=C(NCCc1c[nH]c2ccccc12)c1cnc2sccn2c1=O	STAT3 act 135
Cc1ccnc(SCc2nc3ccccc3s2)n1	STAT3 act 136
O=C1C(=O)N(Cc2ccccc2)C(=O)N1CCN1C(=O)c2ccccc2C1=O	none
O=Cc1ccc(-c2cc(Cl)ccc2Cl)[nH]1	PERK inh 3.3
CC(=O)c1c(C)[nH]c(C(=O)OCCCCN2C(=O)c3ccccc3C2=O)c1C	STAT3 blocker 86
Cc1ccc(NC(=O)CCSc2nnc(C)s2)cc1	PERK inh 2.9
CCOC(=O)c1ccccc1NC(=O)C1CCCO1 (stereo not drawn)	none (no result: STAT3 blocker, STAT1 inh, PERK inh, STAT3 act)
CCOc1ccc(NC(=O)Nc2ccc3nsnc3c2)cc1	none
O=C(N/N=C/c1ccc[nH]1)c1ccc(COc2cccc3cccnc23)cc1	STAT3 blocker 70
CCOC(=O)C1(CC2CC2)CCN(Cc2ccc3cccc(F)c3n2)CC1	none
CN(c1ccc(C(=O)Nc2ccc3c(c2)OCO3)cc1)S(C)(=O)=O	Platelet DG rel 83 (no result: STAT3 blocker, STAT1 inh, STAT3 act)
Cc1ccc(N/N=C2/CCCNC2=O)cc1	none
COc1ccc(Cn2ccnc2SCC(=O)Nc2nnc(C)s2)cc1	none (no result: STAT3 blocker, STAT1 inh, PERK inh, STAT3 act)
Fc1ccccc1-c1nc(-c2ccncc2)no1	none (no result: STAT3 blocker, STAT1 inh, PERK inh, STAT3 act)
C/C(=N\Nc1ccc(F)cc1F)c1ccc(N2CCOCC2)cc1	STAT3 act 133
CN1CCN(c2nc3ccccc3nc2C(C#N)S(=O)(=O)c2ccccc2)CC1 (stereo not drawn)	none (no result: STAT3 blocker, STAT1 inh, STAT3 act)
COc1cc(OC)c(OC)cc1/C=C1\Oc2cc(OCC(=O)N3Cc4ccccc4C[C@H]3C(=O)O)ccc2C1=O	none (no result: STAT3 blocker, STAT1 inh, PERK inh, STAT3 act)
CSCC(CO)NS(=O)(=O)c1ccc(C)cc1 (stereo not drawn)	PERK inh 2.9 (no result: STAT3 blocker, STAT1 inh, STAT3 act)
COc1ccc(C)cc1N(C(=O)c1cccc(F)c1)c1nc2ccccc2s1	STAT3 act 134 (no result: Platelet DG rel)
CCCCCc1ccc(-c2ccc(/C=C/C(=O)O)cc2)nc1	none
O=C(/C(=C/c1ccc(Cl)cc1)c1nc2ccccc2[nH]1)c1cccs1	none
CS(=O)(=O)N1CCc2cc(S(=O)(=O)NCCNS(=O)(=O)c3ccc4c(c3)CCN4S(C)(=O)=O)ccc21	none
Cc1cc(C)c(S(=O)(=O)NCC23C=CC(O2)C2C(=O)N(c4ccccc4)C(=O)C23)c(C)c1 (stereo not drawn)	none
S=c1nc(-c2ccccc2Cl)n(Cc2cccnc2)c2c1CCCC2	none
Cc1ccc(-c2nc3cc(Cl)ccc3o2)cc1	STAT3 act 135
CC1(C)S[C@@H]2C(C(=O)OCc3ccccc3)NC(=O)N2C1C(=O)OCc1ccccc1 (stereo partly drawn)	none (no result: STAT3 blocker, STAT1 inh, PERK inh, STAT3 act)
Cn1c(CN2CCCC2)nc2cc(NC(=O)c3ccc(Cl)cc3)ccc21	none
Cc1ccc(-c2noc(-c3ccoc3C)n2)cc1	STAT3 act 138
CCn1c(=S)sc2c(=O)n(CC(=O)Nc3cc(OC)ccc3OC)c(C)nc21	none (no result: STAT3 blocker, STAT1 inh, PERK inh, STAT3 act)
O=C1NC(CCc2ccccc2)C(=O)N1CCOc1ccccc1 (stereo not drawn)	none
Cn1c(N2CCC(C(N)=O)CC2)nc2c1c(=O)n(Cc1ccc(Br)cc1)c(=O)n2C	none
CCc1ccc(S(=O)(=O)/N=C2\C=C(Nc3ccc(O)cc3)C(=O)c3ccccc32)cc1	none (no result: STAT3 blocker, STAT1 inh, PERK inh, STAT3 act)
C=CCNc1nc(-c2sc(NC(=O)CC)nc2C)cs1	STAT3 act 135
Cc1ccc2[nH]c(=O)c(CN(C(=O)c3cccc([N+](=O)[O-])c3)C(C)C)cc2c1	none (no result: STAT3 blocker, STAT1 inh, STAT3 act)
Nc1nc(N)nc(-c2cc(Cl)ccc2Cl)n1	none (no result: STAT3 blocker, STAT1 inh, PERK inh, STAT3 act)
CCOc1ccccc1C1CC(=O)Nc2cc3c(cc21)OCO3 (stereo not drawn)	none
Cc1ccc(-c2cc(C(=O)OC3CCOC3=O)c3ccccc3n2)c(C)c1 (stereo not drawn)	PERK inh 2.9
CCOC(=O)c1[nH]c2ccccc2c1NC(C)=O	none (no result: STAT3 blocker, STAT1 inh, PERK inh, STAT3 act)
Cc1cc(C)nc(SCc2ccc(C(=O)O)o2)n1	PERK inh 3.1
CN(C)CC(O)CN1C(=O)NC(C)(C)C1=O (stereo not drawn)	none
O=C(CN1CC(=O)Oc2ccccc21)OCC(=O)c1ccccc1	PERK inh 2.9
COC(=O)c1ccc(-c2nc(-c3cccs3)no2)cc1	STAT3 blocker 91, STAT1 inh 52 (no result: Platelet DG rel)
Cc1cc(C)cc(OCCNC(=O)c2ccc(Br)cc2)c1	none (no result: STAT3 blocker, STAT1 inh, PERK inh, STAT3 act)
Cc1cc(NS(C)(=O)=O)c(=O)n(Cc2c(F)cccc2Cl)c1	none (no result: STAT3 blocker, STAT1 inh, PERK inh, STAT3 act)
COC(=O)c1ccc(CSc2nnc(N)s2)cc1	Platelet DG rel 75
CCc1nnc(NC(=O)CCC(=O)NC2CCCCCC2)s1	none (no result: STAT3 blocker, STAT1 inh, PERK inh, STAT3 act)
N/C(=N\OC(=O)c1ccc(Cl)cc1)c1[nH]ncc1Br	Platelet DG rel 52 (no result: STAT3 blocker, STAT1 inh, STAT3 act)
CN(c1cccc(NC(=O)c2ccc(Cl)c(S(=O)(=O)Nc3ccccc3)c2)c1)S(C)(=O)=O	STAT1 inh 45
O=C(Nc1ccc2c(c1)OCCO2)c1ccc(Cl)c(Cl)c1	none (no result: STAT3 blocker, STAT1 inh, PERK inh, STAT3 act)
Cc1cc(=O)[nH]c2ccc(S(=O)(=O)NC3CCCCC3)cc12	Platelet DG rel 63 (no result: STAT3 blocker, STAT1 inh, PERK inh, STAT3 act)
CCOC(=O)c1ccc(N=c2sc(C(=O)OC)cc(=O)n2C2CC2)cc1	PERK inh 3.1
O=C(Cn1cnc(Cl)c1Cl)c1ccc(F)cc1	none
CCOC(=O)c1c(C)[nH]c(C(=O)OCC(=O)Nc2cccnc2Cl)c1C	none (no result: STAT3 blocker, STAT1 inh, PERK inh, STAT3 act)
Cc1cc(C)cc(N(C(=O)c2cccs2)C2C=CS(=O)(=O)C2)c1 (stereo not drawn)	none
O=C(Nc1cccc(C(=O)N2CCN(Cc3ccccc3)CC2)c1)c1ccccc1	none (no result: Platelet DG rel)
Fc1ccccc1Nc1nc2ccccc2o1	Platelet DG rel 58 (no result: STAT3 blocker, STAT1 inh, PERK inh, STAT3 act)
COc1cc2c(cc1OC)CN(c1nc(-c3cccnc3)nc3ccccc13)CC2	none
COC(=O)c1ccc(CNC(=O)COC(=O)C2CC3C=CC2C3)cc1 (stereo not drawn)	none
CCCCCc1ccc(-c2cn(Cc3ccc(C(=O)c4ccccc4)cc3)nn2)cc1	none (no result: STAT3 blocker, STAT1 inh, PERK inh, STAT3 act)
CC(=O)CSc1ccc(-c2nc3cc(C)c(C)cc3[nH]2)cn1	STAT3 blocker 103, STAT1 inh 85
COc1cccc(NC(=O)c2cc(CN3C(=O)c4ccccc4C3=O)ccc2OC)c1	none
O=C(NNc1ccccc1F)c1ccccc1	PERK inh 5.0 (no result: STAT3 blocker, STAT1 inh, STAT3 act)
COc1ccc(-c2cn3cc(C(F)(F)F)cc(Cl)c3n2)cc1	STAT3 act 161
COCCn1c(C)cc(C(=O)CSc2nnc(C)s2)c1C	STAT3 blocker 92, STAT1 inh 39
Cc1ccc2c(c1)C(O)(c1c(C)[nH]c3ccccc13)C(=O)N2 (stereo not drawn)	STAT3 act 134
